Measured values published in ChEMBL document CHEMBL3400136, “Design and synthesis of new potassium channel activators derived from the ring opening of diazoxide: study of their vasodilatory effect, stimulation of elastin synthesis and inhibitory effect on insulin release” (Bioorg Med Chem, 2015).
Blank lines part the entries; values can stand above or below the compound they belong to. Calls of active or inactive are those of the source. The rule behind the calls is not given here.

Assays:
Thoracic aorta [1] = assay: Vasorelaxant activity in Wistar rat endothelium thoracic aortic ring assessed as inhibition of 30 mM KCl-induced contraction; assay type: functional, tissue-based
Outline: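 Rings from adult Wistar rat thoracic aorta, with or without endothelium, under 1.5 g tension in oxygenated physiological solution at 37 °C, pH 7.36. Contraction by 30 mM KCl after 60 min equilibration, then cumulative drug to maximal relaxation. EC50 = concentration giving 50% relaxation of KCl contraction; mean ± sem.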

Thoracic aorta [2] = assay: Vasorelaxant activity in Wistar rat thoracic aortic ring assessed as inhibition of KCl-induced contraction in presence of glibenclamide; assay type: functional, tissue-based
Outline: (§1)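 Thoracic aorta rings (2–3 mm) from adult Wistar rats, held at 1.5 g tension in Krebs-type solution pH 7.36, 37 °C, O2/CO2 95:5. After 60 min equilibration, contracted with 30 or 80 mM KCl, some with 10 µM glibenclamide. Cumulative drug additions to maximal relaxation; isometric tension by force transducer. Relaxation as % of KCl contraction; EC50 from concentration-response curves; mean ± sem, n experiments.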

Thoracic aorta [3] = assay: Vasorelaxant activity in Wistar rat thoracic aortic ring assessed as inhibition of 80 mM KCl-induced contraction; assay type: functional, tissue-based; outline: as §1
Thoracic aorta [4] = assay: Vasorelaxant activity in Wistar rat thoracic aortic ring assessed as inhibition of 30 mM KCl-induced contraction; assay type: functional, tissue-based; outline: as §1
Rattus norvegicus [5] = species: Rattus norvegicus; assay: Activation of ATP-sensitive potassium channel in Wistar rat pancreatic islets assessed as inhibition of 16.7 mM of glucose-induced insulin secretion by measuring residual insulin secretion at 50 uM after 90 mins relative to control
Outline: (§2)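 Islets from adult fed Wistar rats, groups of 10. Preincubated 30 min at 37 °C in bicarbonate salt medium with 2.8 mM glucose and 0.5% dialysed albumin, gassed O2/CO2 95:5. Then 90 min at 37 °C in same medium with 16.7 mM glucose plus drug. Insulin by radioimmunoassay against rat insulin standard, expressed as % of drug-free 16.7 mM glucose control.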

Rattus norvegicus [6] = species: Rattus norvegicus; assay: Activation of ATP-sensitive potassium channel in Wistar rat pancreatic islets assessed as inhibition of 16.7 mM of glucose-induced insulin secretion by measuring residual insulin secretion at 10 uM after 90 mins relative to control; outline: as §2
Homo sapiens [7] = species: Homo sapiens; assay: Activation of ATP-sensitive potassium channel in vascular smooth muscle cells (unknown origin) assessed as increase in elastin production after 48 hrs by ELISA
Outline: (§3)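 Primary aortic smooth muscle cells serum-starved overnight in 1% FCS-DMEM, seeded 25,000 cells/well and adhered overnight. Compounds in DMSO (final <1%) for 48 h, some wells with 10 µM glibenclamide throughout. Controls were DMSO alone, 1 mM minoxidil in water, or diazoxide. Cells fixed in 4% paraformaldehyde, extracellular elastin by anti-elastin ELISA with HRP secondary, read by absorbance. n = 3–4 from different cultures; ANOVA.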

Homo sapiens [8] = species: Homo sapiens; assay: Activation of ATP-sensitive potassium channel in vascular smooth muscle cells (unknown origin) assessed as increase in elastin production at 100 uM after 48 hrs by ELISA; outline: as §3
Homo sapiens [9] = species: Homo sapiens; assay: Activation of ATP-sensitive potassium channel in vascular smooth muscle cells (unknown origin) assessed as increase in elastin production at 10 to 100 uM after 48 hrs by ELISA in presence of glibenclamide; outline: as §3
Homo sapiens [10] = species: Homo sapiens; assay: Activation of ATP-sensitive potassium channel in vascular smooth muscle cells (unknown origin) assessed as increase in elastin production at 100 uM after 48 hrs by ELISA
Rattus norvegicus [11] = assay: Activation of ATP-sensitive potassium channel in Wistar albino rat assessed as effect on blood glucose at 50 mg/kg, po; assay type: functional, organism-based; design: dose 50 mg/kg
Outline: (§4)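 Adult fed Wistar albino rats, conscious, free access to water and standard pellet diet, held in a small cabinet from 60 min before sampling. Single oral dose in DMSO (0.2 mL) at time zero; controls got DMSO alone. Tail blood drop at 0, 1, 2, 3 and 4 h, glucose by reagent strip and glucometer. Mean ± sem, n = 3 rats.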

Homo sapiens [12] = species: Homo sapiens; assay: Activation of ATP-sensitive potassium channel in vascular smooth muscle cells (unknown origin) assessed as increase in elastin production at 10 to 20 uM after 48 hrs by ELISA; outline: as §3
Rattus norvegicus [13] = assay: Hyperglycemic effect in Wistar albino rat assessed as effect on blood glucose at 50 mg/kg, po; assay type: functional, organism-based; design: dose 50 mg/kg; outline: as §4
Homo sapiens [14] = species: Homo sapiens; assay: Activation of ATP-sensitive potassium channel in vascular smooth muscle cells (unknown origin) assessed as increase in elastin production at 50 uM after 48 hrs by ELISA
Outline: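 Primary aortic smooth muscle cells were serum-starved overnight in 1% FCS-DMEM, seeded at 25,000 cells/well and left to adhere overnight. They were then exposed for 48 h in 1% FCS-DMEM to compound in DMSO (final DMSO <1%). Cells were fixed in 4% paraformaldehyde, blocked with 2% BSA, then labelled with anti-elastin antibody (1:1000) and HRP secondary (1:50,000). The reaction was stopped with sulfuric acid and absorbance read. Negative control was DMSO; positive control was 1 mM minoxidil.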

[15] = Dissociation constant, pKa of the compound by UV-Visible spctrophotometry; assay type: physicochemical
Outline: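 UV–visible spectra recorded at ambient temperature in borate and phosphate buffers from pH 3 to 10, using neutral and ionic species references in 0.1 N HCl and 0.1 N NaOH. Exact pH measured for each spectrum. pKa calculated by the Albert–Serjeant formula.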

Rattus norvegicus [16] = species: Rattus norvegicus; assay: Activation of ATP-sensitive potassium channel in Wistar rat thoracic aortic ring assessed as rightward shift; assay type: tissue-based; settings: Aorta; outline: as §1
Rattus norvegicus [17] = assay: Hypoglycemic effect in Wistar albino rat assessed as effect on blood glucose at 0.25 mg/kg, po; assay type: functional, organism-based; design: dose 0.25 mg/kg; outline: as §4
Homo sapiens [18] = species: Homo sapiens; assay: Activation of ATP-sensitive potassium channel in vascular smooth muscle cells (unknown origin) assessed as increase in elastin production at 10 to 100 uM after 48 hrs by ELISA; outline: as §3

EC50 (Thoracic aorta [1]): 33.8 µM
SMILES: O=C(NC(=O)c1ccccc1OCc1ccccc1)NC1CCCCC1

EC50 (Thoracic aorta [1]): > 300 µM
SMILES: COc1ccc(F)cc1S(=O)(=O)NC(=S)NC(C)C

EC50 (Thoracic aorta [1]): 18.6 µM | EC50 (Thoracic aorta [2]): 28.1 µM | EC50 (Thoracic aorta [3]): 38.1 µM | EC50 (Thoracic aorta [4]): 15.7 µM | Activity (Rattus norvegicus [5]): 105% | Activity (Rattus norvegicus [6]): 90.9% | Activity (Homo sapiens [7]): Dose-dependent effect | Activity (Homo sapiens [8]): 30% | Activity (Homo sapiens [9]): inactive | Activity (Homo sapiens [10]): 30%
SMILES: COc1ccccc1C(=O)NC(=S)NC(C)C

EC50 (Thoracic aorta [1]): 47.2 µM
SMILES: COc1ccccc1C(=O)NC(=S)NCc1ccccc1

EC50 (Thoracic aorta [1]): 26.8 µM
SMILES: CC(C)NC(=O)NC(=O)c1ccccc1OCc1ccccc1

EC50 (Thoracic aorta [1]): 36.6 µM
SMILES: CCC(C)NC(=S)NC(=O)c1ccccc1OC (stereo not given)

EC50 (Thoracic aorta [1]): 71.1 µM
SMILES: CCCOc1ccccc1C(=O)NC(=S)NCc1ccccc1

EC50 (Thoracic aorta [1]): > 100 µM
SMILES: CCNC(=O)NC(=O)c1ccccc1OC

EC50 (Thoracic aorta [1]): > 100 µM
SMILES: O=C(NC(=S)NCc1ccccc1)c1ccccc1OCc1ccccc1

EC50 (Thoracic aorta [1]): 16.5 µM | EC50 (Thoracic aorta [2]): 64.9 µM | EC50 (Thoracic aorta [3]): 121 µM | EC50 (Thoracic aorta [4]): 12 µM | Activity (Rattus norvegicus [5]): 44.9% | Activity (Rattus norvegicus [6]): 83.8%
SMILES: CCCOc1ccccc1C(=O)NC(=S)Nc1ccccc1
Activity (Rattus norvegicus [11]): inactive

EC50 (Thoracic aorta [1]): 21.1 µM
SMILES: O=C(NCc1ccccc1)NC(=O)c1ccccc1OCc1ccccc1

EC50 (Thoracic aorta [1]): 34.5 µM
SMILES: COc1ccccc1C(=O)NC(=S)Nc1ccccc1

EC50 (Thoracic aorta [1]): 91.4 µM
SMILES: COc1ccccc1C(=O)NC(=O)NC(C)C

EC50 (Thoracic aorta [1]): 16.7 µM | EC50 (Thoracic aorta [2]): 38 µM | EC50 (Thoracic aorta [3]): 36.6 µM | EC50 (Thoracic aorta [4]): 17.2 µM | Activity (Rattus norvegicus [5]): 113% | Activity (Rattus norvegicus [6]): 110% | Activity (Homo sapiens [12]): inactive
SMILES: CCNC(=O)NC(=O)c1ccccc1OCc1ccccc1

EC50 (Thoracic aorta [1]): 35.9 µM
SMILES: COc1ccccc1C(=O)NC(=O)NC1CCCCC1

EC50 (Thoracic aorta [1]): 26.7 µM
SMILES: COc1ccccc1C(=O)NC(=O)Nc1ccccc1

EC50 (Thoracic aorta [1]): 17.3 µM
SMILES: CCCCCNC(=O)NC(=O)c1ccccc1OCc1ccccc1

EC50 (Thoracic aorta [3]): > 300 µM | Activity (Rattus norvegicus [5]): 28.8% | Activity (Rattus norvegicus [6]): 70% | Activity (Homo sapiens [14]): 67%
SMILES: CC1=Nc2ccc(Cl)cc2S(=O)(=O)N1 [DIAZOXIDE]
Activity (Rattus norvegicus [13]): Active

EC50 (Thoracic aorta [1]): > 300 µM
SMILES: COc1ccc(Cl)cc1S(=O)(=O)NC(=S)NCc1ccccc1

EC50 (Thoracic aorta [1]): 31.8 µM
SMILES: CCC(C)NC(=O)NC(=O)c1ccccc1OC (stereo not given)

EC50 (Thoracic aorta [1]): > 300 µM | pKa [15]: 5.65
SMILES: COc1ccc(Cl)cc1S(=O)(=O)NC(=O)NC(C)C

EC50 (Thoracic aorta [1]): 12.2 µM | EC50 (Thoracic aorta [2]): 20.2 µM | EC50 (Thoracic aorta [3]): 45.6 µM | EC50 (Thoracic aorta [4]): 15.3 µM | Activity (Rattus norvegicus [5]): 21.4% | Activity (Rattus norvegicus [6]): 90.1% | Activity (Homo sapiens [7]): Dose-dependent effect | Activity (Homo sapiens [8]): 30% | Activity (Homo sapiens [9]): inactive | Activity (Homo sapiens [10]): 30%
SMILES: CCC(C)NC(=O)NC(=O)c1ccccc1OCc1ccccc1 (stereo not given)
Activity (Rattus norvegicus [16]): Dose-dependent effect | Activity (Rattus norvegicus [11]): inactive

EC50 (Thoracic aorta [1]): > 300 µM | pKa [15]: 5.46
SMILES: COc1ccc(Cl)cc1S(=O)(=O)NC(=O)NC1CCCCC1

EC50 (Thoracic aorta [1]): > 300 µM
SMILES: CCOc1ccc(Cl)cc1S(=O)(=O)NC(=O)NC1CCCCC1

EC50 (Thoracic aorta [1]): > 300 µM | pKa [15]: 4.5
SMILES: COc1ccc(Cl)cc1S(=O)(=O)NC(=O)Nc1ccccc1

EC50 (Thoracic aorta [1]): > 300 µM
SMILES: CCOc1ccc(Cl)cc1S(=O)(=O)NC(=S)NCc1ccccc1

EC50 (Thoracic aorta [1]): > 300 µM
SMILES: CCNC(=S)NS(=O)(=O)c1cc(Cl)ccc1OC

EC50 (Thoracic aorta [1]): > 300 µM
SMILES: CCOc1ccc(Cl)cc1S(=O)(=O)NC(=O)NC(C)C

EC50 (Thoracic aorta [1]): > 300 µM | pKa [15]: 5.74
SMILES: COc1ccc(Cl)cc1S(=O)(=O)NC(=S)NC(C)C

EC50 (Thoracic aorta [1]): 59.6 µM
SMILES: CCCOc1ccccc1C(=O)NC(=O)Nc1ccccc1

EC50 (Thoracic aorta [1]): > 300 µM | pKa [15]: 5.52
SMILES: COc1ccc(F)cc1S(=O)(=O)NC(=O)NC(C)C

EC50 (Thoracic aorta [1]): > 300 µM
SMILES: COc1ccc(Cl)cc1S(=O)(=O)NC(=O)Nc1ccc(F)cc1

EC50 (Thoracic aorta [1]): 58.2 µM
SMILES: CCCOc1ccccc1C(=O)NC(=O)NC1CCCCC1

SMILES: COc1ccc(Cl)cc1C(=O)NCCc1ccc(S(=O)(=O)NC(=O)NC2CCCCC2)cc1
Activity (Rattus norvegicus [17]): Active

EC50 (Thoracic aorta [1]): > 300 µM
SMILES: CCOc1ccc(Cl)cc1S(=O)(=O)NC(=S)NC(C)C

EC50 (Thoracic aorta [1]): > 300 µM
SMILES: CCOc1ccc(Cl)cc1S(=O)(=O)NC(=S)Nc1ccc(F)cc1

EC50 (Thoracic aorta [1]): 15.2 µM | EC50 (Thoracic aorta [2]): 28.2 µM | EC50 (Thoracic aorta [3]): 57.1 µM | EC50 (Thoracic aorta [4]): 17.4 µM | Activity (Rattus norvegicus [5]): 99.6% | Activity (Rattus norvegicus [6]): 94.1% | Activity (Homo sapiens [18]): inactive
SMILES: CCNC(=S)NC(=O)c1ccccc1OC

EC50 (Thoracic aorta [1]): > 300 µM
SMILES: CCOc1ccc(Cl)cc1S(=O)(=O)NC(=O)Nc1ccccc1
